These results are taken from ChEMBL document CHEMBL4152210, “Design, synthesis, anti-lung cancer activity, and chemosensitization of tumor-selective MCACs based on ROS-mediated JNK pathway activation and NF-κB pathway inhibition” (Eur J Med Chem, 2018).

For series [1], the system named is A549. Briefly: Chemosensitization activity in human A549 cells assessed as inhibition of clonogenic growth at 0.5 uM in presence of 0.74 uM cisplatin incubated for 2 days followed by replacement of growth media and measured after 8 days by crystal violet staining-based assay relative to control. It is filed as functional. Put shortly:
(§1)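 A549 seeded at 1000 cells per well in 6-well plates, exposed to drug alone or combined with cisplatin or 5-Fu over a concentration series. Drug-containing medium replaced after 2 days. After a further 8 days, fixed with 1% methanol/1% formaldehyde and stained with 0.5% crystal violet. Percent inhibition at each concentration calculated relative to control.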

For series [2], the system named is A549. The experiment in a line: Anticlonogenic activity against human A549 cells assessed as inhibition of clonogenic growth at 0.25 uM incubated for 2 days followed by replacement of growth media and measured after 8 days by crystal violet staining-based assay relative to control. Type of series: functional. Put shortly: as §1
Series [3] has as its system A549. The experiment in a line: Chemosensitization activity in human A549 cells assessed as inhibition of clonogenic growth at 0.25 uM in presence of 0.74 uM cisplatin incubated for 2 days followed by replacement of growth media and measured after 8 days by crystal violet staining-based assay relative to control. It is filed as functional. An outline of the steps:
as §1

The test system of series [4] is NCI-H1650. The experiment in a line: Cytotoxicity against human NCI-H1650 cells assessed as reduction in cell viability after 72 hrs by MTT assay. It is filed as functional, cell-based. Conditions: NCI-H1650, 72 h. An outline of the steps: (§2)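 Cells in RPMI 1640 with 10% heat-inactivated FBS and penicillin/streptomycin at 37 °C, 5% CO2. Seeded at 4000 per well, adhered overnight, then exposed to graded compound concentrations in triplicate wells for 72 h. MTT (5 mg/mL stock) added for 4 h, dissolved in DMSO, A490 read. IC50 is the concentration reducing viability by 50% versus untreated control.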
(Tetrazolium dyes change colour on reduction, which living cells bring about.)

Series [5] has as its system A549. The experiment in a line: Induction of apoptosis in human A549 cells at 10 uM preincubated with NAC for 1 hr followed by compound addition and measured after 24 hrs by Annexin V-FITC/propidium iodide staining based flow cytometric analysis. Type of series: functional, cell-based. Put shortly: (§3)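 A549 treated 24 h at 1, 5 or 10 µM, with BMS345541 20 µM as control. Inhibitor arms pretreated 1 h with NAC (5 mM) or SP600125 (10 µM) before 10 µM. Cells harvested with EDTA-free trypsin, stained with FITC Annexin V and PI for 15 min at room temperature in the dark, analysed by flow cytometry.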
For orientation: Flow cytometry measures light scatter and fluorescence of single cells or particles in a stream.

For series [6], the system named is A549. Briefly: Cytotoxicity against human A549 cells assessed as reduction in cell viability after 72 hrs by MTT assay. It is filed as functional, cell-based. To be noted: A549, 72 h. Put shortly:
as §2

Series [7] has as its system A549. Briefly: Induction of ROS generation in human A549 cells at 10 uM preincubated with NAC for 1 hr followed by compound addition and measured after 9 hrs by DCFDA staining based flow cytometric analysis. Type of series: functional, cell-based. Put shortly:
(§4)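 A549 (6 × 10^5 per 60 mm dish) exposed to 10 µM over a time course up to 12 h, or at 1, 5 or 10 µM for 9 h. Optional NAC (5 mM) pretreatment for 1 h before 10 µM for 9 h. Cells loaded with DCF-DA (10 µM) for 30 min at 37 °C in the dark, washed, and read by flow cytometry.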

In series [8] the test system is A549. Briefly: Antiproliferative activity against human A549 cells harboring IKKbeta at 6.67 to 60 uM after 24 hrs by MTT assay. Type of series: functional, cell-based. An outline of the steps:
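A549 (seeded 3 × 10^5 per well, overnight) transfected with IKKβ plasmid or empty vector using lipofectamine 2000 in serum-free medium for 6 h, then moved to 1640 with 10% FBS. Treated at 60, 20 or 6.67 µM for 24 h. MTT (5 mg/mL stock) added for 4 h, formazan dissolved in DMSO, absorbance read at 490 nm.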

In series [9] the test system is A549. Briefly: Chemosensitization activity in human A549 cells assessed as inhibition of clonogenic growth at 1 uM in presence of 0.25 uM cisplatin incubated for 2 days followed by replacement of growth media and measured after 8 days by crystal violet staining-based assay relative to control. Type of series: functional. An outline of the steps:
as §1

A short description of series [10]: Selectivity index, ratio of IC50 for human HL7702 cells to IC50 for human NCI-H1650 cells. Type of series: toxicity. An outline of the steps: (§5)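 Selectivity index taken as the logarithm of the ratio of the HL7702 IC50 to the cancer-line IC50. […] Not calculated when an IC50 was lacking.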
The target of series [11] is T1, NF-kappa-B inhibitor alpha (Homo sapiens) (UniProt P25963).
T1 sequence (whole entry): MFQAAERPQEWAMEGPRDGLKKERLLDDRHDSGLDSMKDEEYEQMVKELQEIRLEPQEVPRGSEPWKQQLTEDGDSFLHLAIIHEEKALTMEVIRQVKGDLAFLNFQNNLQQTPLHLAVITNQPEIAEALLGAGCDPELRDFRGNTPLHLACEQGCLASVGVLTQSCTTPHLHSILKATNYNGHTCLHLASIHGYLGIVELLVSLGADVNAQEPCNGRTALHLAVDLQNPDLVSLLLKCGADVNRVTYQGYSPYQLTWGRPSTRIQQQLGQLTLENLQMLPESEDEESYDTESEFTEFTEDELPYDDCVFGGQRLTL
The experiment in a line: Inhibition of TNF-alpha induced IkappaBalpha degradation in human A549 cells at 1 to 10 uM preincubated for 1 hr followed by TNF-alpha addition and measured after 15 mins by Western blot analysis. It is filed as cell-based. An outline of the steps: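 A549 preincubated 1 h at 1, 5 or 10 µM, or with BMS345541 (20 µM), then stimulated with TNFα (1 ng/mL) for 15 min. NAC arm: 5 mM NAC for 1 h, then 10 µM for 1 h. IκBα detected by western blot, GAPDH as loading control.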
Background: A western blot detects proteins with antibodies after separation by electrophoresis.

In series [12] the test system is A549. The experiment in a line: Anticlonogenic activity against human A549 cells assessed as inhibition of clonogenic growth at 1 uM incubated for 2 days followed by replacement of growth media and measured after 8 days by crystal violet staining-based assay relative to control. It is filed as functional. An outline of the steps: as §1
Series [13] deals with A549. The experiment in a line: Anticlonogenic activity against human A549 cells assessed as inhibition of clonogenic growth at 0.5 uM incubated for 2 days followed by replacement of growth media and measured after 8 days by crystal violet staining-based assay relative to control. Type of series: functional. Put shortly:
as §1

For series [14], the system named is NCI-H460. Briefly: Cytotoxicity against human H460 cells assessed as reduction in cell viability after 72 hrs by MTT assay. It is filed as functional, cell-based. To be noted: NCI-H460, 72 h. Put shortly:
as §2

Series [15] relates to NCI-H1975. The experiment in a line: Cytotoxicity against human NCI-H1975 cells assessed as reduction in cell viability after 72 hrs by MTT assay. Type of series: functional, cell-based. To be noted: NCI-H1975, 72 h. Put shortly:
as §2

Series [16] can be described thus: Selectivity index, ratio of IC50 for human HL7702 cells to IC50 for human NCI-H1975 cells. Type of series: toxicity. An outline of the steps: as §5
Series [17] concerns A549. The experiment in a line: Chemosensitization activity in human A549 cells assessed as inhibition of clonogenic growth at 0.25 uM in presence of 0.25 uM cisplatin incubated for 2 days followed by replacement of growth media and measured after 8 days by crystal violet staining-based assay relative to control. It is filed as functional. Put shortly:
as §1

Series [18] in a line: Selectivity index, ratio of IC50 for human HL7702 cells to IC50 for human H460 cells. Type of series: toxicity. Put shortly: as §5
Series [19] relates to A549. Briefly: Induction of apoptosis in human A549 cells at 10 uM pretreated with 5 mM NAC for 1 hr followed by compound addition and measured after 24 hrs by Annexin V-FITC/propidium iodide staining based flow cytometric analysis. It is filed as functional, cell-based. An outline of the steps: as §3
Series [20] concerns A549. The experiment in a line: Induction of apoptosis in human A549 cells after 24 hrs by Annexin V-FITC/propidium iodide staining based flow cytometric analysis. It is filed as functional, cell-based. Put shortly: as §3
Series [21] relates to A549. The experiment in a line: Induction of ROS generation in human A549 cells at 10 uM after 12 hrs by DCFDA staining based flow cytometric analysis. It is filed as functional, cell-based. Conditions: in the assay text read “after 9 hrs” for “after 12 hrs”. Put shortly:
as §4

Broadly, the inhibition is the share of the control response that was lost under treatment. Broadly, the IC50 is the concentration that gives 50% inhibition.

Active and inactive are the calls of the source. The rule behind the calls is not given here.

Turning to `COc1cc(/C=C2\CN(C)C/C(=C\c3cc(OC)c(OC)c(OC)c3)C2=O)cc(OC)c1OC`, the “inhibition (INH)” value in [1] is reported as 82%; in [3], 63%; in [9] it was 90%. Further, the inhibition at 0.25 µM is 2 to 11% in series [2] and 51% in [17]. In addition, the IC50 in series [4] stood at 1.5 µM; in series [6] it was 1.7 µM; in [14], 1 µM; in series [15], 1 µM. In addition, the result in series [5], in series [7], in series [8] and in [19] was inactive. Also, the “log(RatioIC50)” value in series [10] is reported as 1.25; in series [16], 1.42; in [18] it was 1.42. For the same compound, the inhibition result in series [11] was “Active”. The inhibition at 1 µM in series [12] was 44%. Also, in [13], the inhibition at 0.5 µM worked out at 18%. Further, the Activity entry in [20] and in [21] was “Dose-dependent effect” each time.
